Assay results reported in paper PMC3583859 (RNA Biology, 2012).
Blank lines part the entries; values can stand above or below the molecule they belong to.

Columns and labels:
[1] = target: T1, YchF (YchFE.coli) (Escherichia coli, UniProt P0ABU2); test: equilibrium titration, intrinsic tryptophan fluorescence; type: binding
T1 sequence (P0ABU2 1-363): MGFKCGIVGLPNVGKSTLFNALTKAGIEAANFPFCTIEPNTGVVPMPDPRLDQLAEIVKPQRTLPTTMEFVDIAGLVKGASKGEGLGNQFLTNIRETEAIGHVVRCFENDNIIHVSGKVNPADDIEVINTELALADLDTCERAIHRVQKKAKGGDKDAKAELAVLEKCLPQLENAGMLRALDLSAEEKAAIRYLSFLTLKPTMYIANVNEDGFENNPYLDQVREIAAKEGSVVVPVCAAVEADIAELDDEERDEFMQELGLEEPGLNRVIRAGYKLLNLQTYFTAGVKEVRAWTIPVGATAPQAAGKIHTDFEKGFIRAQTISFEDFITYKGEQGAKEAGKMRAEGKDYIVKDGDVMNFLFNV
Summary of the method: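 Purified E. coli YchF in TAKM7 (50 mM Tris-Cl 7.5, 70 mM NH4Cl, 30 mM KCl, 7 mM MgCl2) titrated with nucleotides. Intrinsic fluorescence recorded in a stirred quartz cuvette: excitation 280 nm (2 nm slit), emission 295–400 nm in 1 nm steps (5 nm slits). With triphosphates, scans started immediately without equilibration. Spectra corrected against nucleotide titration into buffer alone.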

[2] = target: 70S ribosome from E. coli, purified (E. coli); test: co-sedimentation

Molecule: Nc1ncnc2c1ncn2[C@@H]1O[C@H](COP(=O)(O)OP(=O)(O)NP(=O)(O)O)[C@@H](O)[C@H]1O [ADPNP]
Kd [1]: 9 ± 8 µM

Molecule: Nc1ncnc2c1ncn2[C@@H]1O[C@H](COP(=O)(O)OP(=O)(O)O)[C@@H](O)[C@H]1O [ADP]
Kd [1]: 14 ± 5 µM

Results, then the molecule that gave them:

Kd [1]: 151 ± 38 µM
Molecule: Nc1nc2c(ncn2[C@@H]2O[C@H](COP(=O)(O)OP(=O)(O)O)[C@@H](O)[C@H]2O)c(=O)[nH]1 [GDP]

Kd [1]: 206 ± 5 µM
Molecule: Nc1nc2c(ncn2[C@@H]2O[C@H](COP(=O)(O)OP(=O)(O)OP(=O)(O)O)[C@@H](O)[C@H]2O)c(=O)[nH]1 [GTP]

Kd [2]: 3.3 µM
stoichiometry N [2]: 0.3 YchF per 70S
B1: N-terminally His-tagged YchF from Escherichia coli (enzyme)
chain: T1 sequence (P0ABU2 1-363)
